# Screening data as filed in PubChem.
# Casp6 inh = inhibitors of human caspase-6; purified caspase-6, Z-VEID-R110 cleavage fluorescence; inhibition, % at 12.5 µM; hit rate 0.53% among 350,000;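 active = mean inhibition across replicates at least about 35%, with every replicate also reaching that limit, limit read from the data; inconclusive = only one of the two criteria met; inactive = neither criterion met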;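 also: 0% = median of neutral control wells and 100% = no fluorescence left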
# Target sequence (P55212 24-179 limits assumed): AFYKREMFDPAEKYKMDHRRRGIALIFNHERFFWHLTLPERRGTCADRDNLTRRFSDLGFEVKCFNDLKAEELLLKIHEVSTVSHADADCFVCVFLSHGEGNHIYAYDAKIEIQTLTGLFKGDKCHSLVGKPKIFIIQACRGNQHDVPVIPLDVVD
# Target sequence (P55212 194-293 limits assumed): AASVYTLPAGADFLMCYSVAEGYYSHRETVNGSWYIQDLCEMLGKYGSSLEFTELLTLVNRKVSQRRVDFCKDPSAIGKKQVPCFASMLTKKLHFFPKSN
# esBAF inh = inhibitors of esBAF chromatin remodeling in mouse ES cells. AID 602393. hit rate 2% among 350,000. reporter increase, % at 12.5 µM. Bmi1-luciferase knock-in reporter, 24 h; 100% = twice the neutral-well signal; in the data active = activation above about 40%; inconclusive = no clear call, values can overlap the other calls;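 also: 0% = median of the plate's neutral control wells and 100% = double that signal; a rise in the Bmi1 reporter signal indicates esBAF inhibition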
# XiGFP reactiv = X-chromosome reactivation activator. hit rate 0.055% among 360,000. XiGFP mouse fibroblasts, % GFP-positive cells imaging, 3 d; cells co-treated with 5-aza-dC sensitizer; scaled so ellipticine positive control = 100%. activation, % at 7.58 µM. AID 743238;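 active = mean normalized replicate activation at least 10% and every replicate at or above 10%; inconclusive = only one of the two criteria met; inactive = mean below 10% and not all replicates reach 10%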;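 also: 0% = median of on-plate neutral control wells and 100% = ellipticine 6 µM median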
#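 Assay system: SV40-immortalized XiGFP fibroblast cells, line 68-5-11; buffer or medium: DMEM plus 5-aza-dC sensitizer; compound: one concentration, pinned; timing: compounds 3 days, fix/stain 15 min at room temperature; benchmarks: positive control ellipticine, 6 µM final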
# MITF TRPM1 HTS = MITF TRPM1 promoter activation in melanoma cells | SK-MEL-5 TRPM1-promoter luciferase, 24 h; % of positive control, neutral wells = 0 | activation, % at 12.5 µM | hit rate 0.75% among 300,000 | AID 588334;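 active = mean activation of at least 80% with every replicate also reaching 80%; inconclusive = mean reaches 80% but some replicate falls short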;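 also: 0% = neutral control wells and 100% = parthenolide positive control wells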
# NSD2 inh = blocks human histone methyltransferase NSD2; O96028; NSD2 peptide methylation, AlphaScreen, 120 min; inhibition, % at 12.5 µM; hit rate 0.54% among 310,000; AID 743445; in the data active = inhibition above about 50%
# Wnt act = activators of Wnt/beta-catenin signaling; Wnt/beta-catenin reporter cell assay, activator, plate reader; activation, % at 9.35 µM; hit rate 1.2% among 300,000; in the data active = activation above about 30%, passing the limit was not always enough; inconclusive = no clear call, values can overlap the other calls;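 also: 0% = neutral control wells and 100% = positive control wells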
# Starred values were filed as active, the others as inactive; u = inconclusive; x = no result shown. Hits are enriched below; roughly 3% of the tested compounds scored in any of these assays.
SMILES,Casp6 inh,esBAF inh,XiGFP reactiv,MITF TRPM1 HTS,NSD2 inh,Wnt act
COc1cccc(-c2ccc3c(c2)[C@@H]2[C@@H](CCN2S(=O)(=O)c2cccc(OC)c2)[C@@H](CO)N3)c1,1,2,0,x,x,x
COc1ccccc1Cn1[nH]nnc1=S,1,-2,0,-9,101*,4
O=C(NCCCc1ccccc1)c1ccccc1O,x,70*,x,44,-6,7
Cc1cc(C(F)(F)F)n2nc(-c3cccs3)cc2n1,0,64*,0,18,-3,7
CCCCOC(=O)Nc1ccc(C)c(Cl)c1,x,57*,x,60,3,-3
COc1nc(-c2ccccc2)ccc1-c1noc(-c2ccccc2)n1,x,44*,x,58,-1,-5
CC1CCCCN1C(=O)c1cc(-c2ccc3c(c2)OCO3)on1 (centres undefined),3,31,0,139*,4,36*
COc1cccc2sc(NNC(=O)C3=COCCO3)nc12,4,46*,0,20,-7,20
C/C(=C\c1ccccc1)C(=O)NCc1ccco1,0,x,0,31,1,32*
O=C(Nc1ccc(N2CCCCC2)cc1)c1ccc(F)cc1F,2,-29,0,22,-1,44*
O=C(Nc1cc2c(cc1Cl)OCCCO2)c1ccc(F)cc1,x,x,0,76,-5,51*
O=C(/C=C1\NCC2c3ccccc3CCN2C1=O)c1ccccc1 (centres undefined),x,49*,x,x,x,x
COc1ccc(O)c(-c2cc(-c3ccc(F)cc3)n[nH]2)c1,2,72*,0,42,41,u
CCC(=O)N1CC(=O)N2[C@@H](CO)[C@@H](c3ccc(C#Cc4cccc(OC)c4)cc3)[C@@H]2C1,0,x,0,x,x,x
Cc1ccc(OCc2ccccc2C)c([N+](=O)[O-])n1,x,11,0,27,-1,2
O=C(COC(=O)c1ccc(O)cc1)c1ccc2c(c1)OCCO2,-1,38,1,79,-2,38*
O=C(/C=C\c1ccc(-c2ccccc2)o1)c1ccccc1,x,x,0,33,0,37*
CNC[C@H]1OCCCC[C@@H](C)Oc2ccc(NC(=O)Nc3ccc(F)cc3)cc2C(=O)N([C@@H](C)CO)C[C@H]1C,-2,4,0,x,x,x
O=C(O)c1cccc(Nc2ncnc3c2cnn3-c2ccccc2)c1,x,8,x,15,-3,x
CCCC1Oc2ccccc2C(=O)N(CC(=O)c2ccc3c(c2)OCCO3)C1=O (centres undefined),0,60*,0,67,-1,1
COc1cc(/C=C2/C(=N)N3C(SC)=NSC3=NC2=O)ccc1OC(=O)c1ccco1,12,46*,0,22,11,8
COc1ccccc1C(=O)CSc1nccn1C,-2,-1,0,34,5,5
C=CCNC(=O)[C@@H]1[C@H]2C(=O)O[C@H](c3ccccc3)[C@H](c3ccccc3)N2[C@H](c2ccc(O)cc2)[C@@]12C(=O)N(C(=O)OCCOC)c1ccc(C#Cc3ccc(OC)cc3)cc12,-1,x,x,x,x,x
COc1ccc(-c2noc(-c3csc([C@@H]4C[C@H](O)[C@@H](CO)O4)n3)n2)cc1OC,2,37,0,x,15,13
COc1ccc(NC(=O)Nc2ccc3c(c2)C(=O)N([C@@H](C)CO)C[C@H](C)[C@H](CN(C)S(=O)(=O)c2ccc(F)cc2)OCCCC[C@@H](C)O3)cc1,0,15,0,x,x,x
SMILES,Casp6 inh,esBAF inh,XiGFP reactiv,MITF TRPM1 HTS,NSD2 inh,Wnt act
Cc1ccc2nc(N3C(=O)C(O)=C(C(=O)c4ccco4)C3c3ccc(C)o3)sc2c1 (centres undefined),0,30,0,8,x,14
c1ccc2c(c1)CC/C2=N/Nc1nc2ccccc2[nH]1,-2,6,0,82*,1,7
Cc1nc(SCc2nc3ccccc3[nH]2)c2oc3cc([N+](=O)[O-])ccc3c2n1,x,49*,0,-23,x,-1
COc1ccc(NC(=O)N2CC(=O)N3[C@@H](CO)[C@H](c4ccc(C5=CCCC5)cc4)[C@@H]3C2)cc1,-1,x,0,x,x,x
Cc1ccc2oc(C(=O)N(Cc3ccncc3)CC3CCCO3)c(C)c2c1 (centres undefined),1,58*,0,64,0,15
O=S1(=O)CCN(Cc2csc(-c3cccs3)n2)CC1,-2,x,0,32,21,-1
C[C@@H]1CN(C)C(=O)Cc2cc(N)ccc2O[C@@H]1CN(C)C,x,x,0,x,x,x
CSc1ccccc1NC(=O)c1cc(-c2cccs2)on1,x,32,x,26,3,19
C[C@H](CO)N1C[C@H](C)[C@@H](CN(C)C(=O)Nc2ccc(F)cc2)OCc2ccccc2-c2c(n(C)c3ccccc23)C1=O,0,11,-1,x,x,x
CCCCC(=O)N1CCN(c2nc3ccc(F)cc3s2)CC1,2,12,0,35,1,1
CCCNC(=O)c1cc(C2CCCN(S(=O)(=O)c3cccc4cccnc34)C2)on1 (centres undefined),-2,2,0,x,0,-4
CCNC(=O)C[C@@H]1CC[C@@H]2[C@H](COC[C@@H](O)CN2C(=O)Nc2cccc(OC)c2)O1,4,5,0,x,x,x
O=C(Nc1ccc2c(c1)oc1ccc(S(=O)(=O)N3CCCC3)cc12)C1CC1,x,10,x,-5,0,x
c1cc(-c2cc3nc(NCC4CC4)ccn3n2)ccc1OCCN1CCOCC1,-2,46*,0,x,6,4
COC(=O)c1ccccc1NC(=O)Nc1ccc(C(=O)N2CCCC2)cc1,x,-2,x,x,1,-3
C[C@@H]1CN([C@H](C)CO)C(=O)Cc2cc(NC(=O)Nc3ccc(F)cc3)ccc2O[C@@H]1CN(C)C,0,4,-1,x,x,x
NCCc1c(-c2ccccc2)n(-c2ccccc2)c2ccccc12,-3,x,0,-53,60*,-1
O=C(/C=C/Nc1cccc(F)c1)c1ccco1,x,45*,x,93*,-1,x
O=C(NCC1CCCO1)Nc1cc(Cl)cc(Cl)c1 (centres undefined),1,x,0,33,-1,2
O=c1[nH]c(-c2ccccc2)cnc1-c1ccccc1,-6,x,0,x,x,37*
Cc1cc(C)n(-c2nc3ccccc3c(=O)n2OCC(=O)OCc2ccccc2)n1,x,48*,x,-14,-1,2
Cc1nc2c(-c3ccccc3)c(C)nn2c(N)c1-c1ccccc1,x,x,x,86*,-1,x
Cc1c(C(=O)N2CCCC2)oc2c1-c1nn(CC(=O)NCCCOC(C)C)cc1CC2,9,8,0,-7,138*,2
COc1ccccc1Nc1ncnc2c1cnn2-c1cccc(C)c1,x,u,x,x,-2,35*
CCOC(=O)Nc1sc2c(c1C#N)CCC(C)C2 (centres undefined),x,u,x,83*,-2,x
Cc1ccsc1C(=O)OCc1nnc(-c2ccccc2)o1,1,63*,0,96*,-4,13
NC(=O)c1cc2ccc(O)cc2oc1=Nc1ccccc1,x,31,x,45,1,15
